Active and inactive are the calls of the source. The rule behind the calls is not given here.
Key:
[1] = target: T1, Myosin light chain kinase, smooth muscle (Homo sapiens, UniProt Q15746); experiment: Inhibition of MLCK by HTRF assay
[2] = target: T2, Epidermal growth factor receptor (Homo sapiens, UniProt P00533); experiment: Inhibition of EGFR by HTRF assay
[3] = target: T1, Myosin light chain kinase, smooth muscle; experiment: Inhibition of MLCK up to 40 uM by HTRF assay
In short: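 HTRF activity assay with peptide substrate STK1 at 375 nM and ATP at its Km (18 µM), in the presence of Ca2+/calmodulin. Kinase and inhibitor preincubated 30 min, then ATP plus substrate added. Detection by Eu-cryptate anti-phospho-STK1 antibody and streptavidin-XL665, with the 665/620 nm FRET ratio read. Eight inhibitor concentrations, Hill 4-parameter fit. At least two independent runs, each in duplicate. NI means no inhibition up to 40 µM.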

[4] = target: T2, Epidermal growth factor receptor; experiment: Inhibition of EGFR up to 40 uM by HTRF assay

T1 sequence (Q15746 whole entry): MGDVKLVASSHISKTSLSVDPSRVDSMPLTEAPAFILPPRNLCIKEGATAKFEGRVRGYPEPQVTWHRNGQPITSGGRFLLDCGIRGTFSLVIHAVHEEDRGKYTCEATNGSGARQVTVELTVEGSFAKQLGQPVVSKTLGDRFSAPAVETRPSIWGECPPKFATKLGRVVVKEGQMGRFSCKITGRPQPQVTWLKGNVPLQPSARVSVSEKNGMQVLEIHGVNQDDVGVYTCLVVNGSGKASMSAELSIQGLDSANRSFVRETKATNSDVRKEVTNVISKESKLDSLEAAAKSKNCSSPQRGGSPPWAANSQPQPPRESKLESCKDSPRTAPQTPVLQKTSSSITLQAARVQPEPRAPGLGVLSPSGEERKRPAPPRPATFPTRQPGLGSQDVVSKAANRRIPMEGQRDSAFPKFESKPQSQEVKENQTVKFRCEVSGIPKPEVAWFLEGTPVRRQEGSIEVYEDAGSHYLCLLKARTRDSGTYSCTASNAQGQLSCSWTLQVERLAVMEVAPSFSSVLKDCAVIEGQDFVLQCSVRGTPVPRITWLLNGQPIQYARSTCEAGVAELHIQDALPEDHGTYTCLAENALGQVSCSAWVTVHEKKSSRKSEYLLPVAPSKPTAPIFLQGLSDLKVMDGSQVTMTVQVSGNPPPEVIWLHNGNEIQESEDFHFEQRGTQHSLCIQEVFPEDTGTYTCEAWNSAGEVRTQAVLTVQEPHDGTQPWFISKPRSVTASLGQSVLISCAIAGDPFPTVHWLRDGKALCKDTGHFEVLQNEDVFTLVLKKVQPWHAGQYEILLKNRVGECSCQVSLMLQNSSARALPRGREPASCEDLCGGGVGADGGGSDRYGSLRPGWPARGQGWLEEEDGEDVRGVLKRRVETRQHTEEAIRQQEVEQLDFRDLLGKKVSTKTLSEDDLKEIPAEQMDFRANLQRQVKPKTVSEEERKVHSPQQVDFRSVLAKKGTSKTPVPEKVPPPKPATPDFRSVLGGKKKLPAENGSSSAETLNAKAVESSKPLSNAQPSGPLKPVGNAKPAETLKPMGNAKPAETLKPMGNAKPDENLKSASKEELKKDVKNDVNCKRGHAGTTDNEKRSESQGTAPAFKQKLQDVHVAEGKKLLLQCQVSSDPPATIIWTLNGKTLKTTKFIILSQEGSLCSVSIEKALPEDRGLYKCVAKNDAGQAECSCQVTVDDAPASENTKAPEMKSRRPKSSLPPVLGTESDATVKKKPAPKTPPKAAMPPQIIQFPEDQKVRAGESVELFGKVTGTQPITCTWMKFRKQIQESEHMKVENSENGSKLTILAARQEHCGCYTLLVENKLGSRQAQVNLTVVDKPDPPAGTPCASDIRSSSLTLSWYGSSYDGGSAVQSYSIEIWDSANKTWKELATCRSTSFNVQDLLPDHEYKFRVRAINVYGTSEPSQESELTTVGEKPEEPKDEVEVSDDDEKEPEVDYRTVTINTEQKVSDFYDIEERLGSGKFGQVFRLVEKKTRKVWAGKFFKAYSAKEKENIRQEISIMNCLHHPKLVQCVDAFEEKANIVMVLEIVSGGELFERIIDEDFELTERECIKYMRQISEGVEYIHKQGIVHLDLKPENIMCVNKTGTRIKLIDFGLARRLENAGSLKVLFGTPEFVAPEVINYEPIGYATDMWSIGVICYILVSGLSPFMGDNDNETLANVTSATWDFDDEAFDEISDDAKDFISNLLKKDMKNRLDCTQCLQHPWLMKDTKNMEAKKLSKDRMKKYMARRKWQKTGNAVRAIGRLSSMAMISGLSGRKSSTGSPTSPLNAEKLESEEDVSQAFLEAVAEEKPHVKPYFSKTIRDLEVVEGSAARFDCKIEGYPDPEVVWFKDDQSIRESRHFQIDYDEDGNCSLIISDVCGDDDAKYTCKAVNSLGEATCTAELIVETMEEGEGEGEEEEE
T2 sequence (P00533 whole entry): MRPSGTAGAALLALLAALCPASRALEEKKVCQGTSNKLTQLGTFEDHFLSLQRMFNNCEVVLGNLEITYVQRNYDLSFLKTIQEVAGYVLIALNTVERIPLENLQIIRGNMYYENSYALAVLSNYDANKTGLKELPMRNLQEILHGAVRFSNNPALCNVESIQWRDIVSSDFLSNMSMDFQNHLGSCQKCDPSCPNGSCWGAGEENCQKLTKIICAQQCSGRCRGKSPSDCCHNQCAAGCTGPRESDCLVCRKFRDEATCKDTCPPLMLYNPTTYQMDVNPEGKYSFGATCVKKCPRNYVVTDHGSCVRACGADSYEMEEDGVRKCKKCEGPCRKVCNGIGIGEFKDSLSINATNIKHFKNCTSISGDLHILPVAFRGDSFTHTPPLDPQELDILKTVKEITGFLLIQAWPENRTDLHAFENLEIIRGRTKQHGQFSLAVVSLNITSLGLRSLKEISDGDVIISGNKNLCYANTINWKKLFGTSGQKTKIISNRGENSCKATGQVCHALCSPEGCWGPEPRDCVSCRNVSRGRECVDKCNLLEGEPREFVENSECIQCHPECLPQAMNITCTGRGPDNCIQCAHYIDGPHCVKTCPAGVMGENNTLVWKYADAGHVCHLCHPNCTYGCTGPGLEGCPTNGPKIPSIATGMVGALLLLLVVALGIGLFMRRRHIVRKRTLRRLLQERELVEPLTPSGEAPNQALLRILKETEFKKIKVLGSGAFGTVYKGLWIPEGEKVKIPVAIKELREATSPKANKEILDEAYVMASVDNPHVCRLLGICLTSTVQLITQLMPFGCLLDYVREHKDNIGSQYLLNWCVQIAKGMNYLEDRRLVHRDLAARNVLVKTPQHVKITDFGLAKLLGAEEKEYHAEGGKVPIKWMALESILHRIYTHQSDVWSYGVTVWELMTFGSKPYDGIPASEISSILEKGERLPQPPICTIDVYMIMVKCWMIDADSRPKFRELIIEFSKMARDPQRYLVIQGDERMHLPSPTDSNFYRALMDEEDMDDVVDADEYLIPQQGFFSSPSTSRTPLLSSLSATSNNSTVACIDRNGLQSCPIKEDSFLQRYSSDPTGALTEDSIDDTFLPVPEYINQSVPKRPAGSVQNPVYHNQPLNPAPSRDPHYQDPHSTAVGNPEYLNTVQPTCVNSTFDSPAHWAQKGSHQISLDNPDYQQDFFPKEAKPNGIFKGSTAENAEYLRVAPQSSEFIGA

O=S(=O)(c1cccc2cnccc12)N1CCCNCC1 [FASUDIL]
IC50 [1]: 21.6 µM | Ki [1]: 36 µM

N#Cc1cnc(Nc2cccc(Br)c2)c2cc(NC(=O)c3ccoc3)ccc12
IC50 [2]: 45.2 µM | inhibition [3]: inactive

CCOC(=O)Nc1ccc2c(C#N)cnc(Nc3cccc(Br)c3)c2c1
IC50 [2]: 12.8 µM | inhibition [3]: inactive

N#Cc1cnc(Nc2cccc(Br)c2)c2cc(NC(=O)c3cc4ccccc4[nH]3)ccc12
inhibition [4]: inactive | inhibition [3]: inactive

N#Cc1cnc(Nc2cccc(Br)c2)c2cc(NC(=O)[C@@H]3CCC(=O)N3)ccc12
IC50 [2]: 2.2 µM | inhibition [3]: inactive

N#Cc1cnc(Nc2cccc(Br)c2)c2cc(NC(=O)c3ccco3)ccc12
IC50 [2]: 55.6 µM | inhibition [3]: inactive

COC[C@H]1OC(=O)c2coc3c2[C@@]1(C)C1=C(C3=O)[C@@H]2CCC(=O)[C@@]2(C)C[C@H]1OC(C)=O [WORTMANNIN]
IC50 [1]: 0.17 µM

N#Cc1cnc(Nc2cccc(Br)c2)c2cc(NC(=O)CCN3CCOCC3)ccc12
IC50 [2]: 6.9 µM | inhibition [3]: inactive

CCC(=O)Nc1ccc2c(C#N)cnc(Nc3cccc(Br)c3)c2c1
IC50 [2]: 20.8 µM | inhibition [3]: inactive

NCCCCCCNS(=O)(=O)c1cccc2c(Cl)cccc12
Ki [1]: 110 µM

O=S(=O)(c1cccc2c(I)cccc12)N1CCCNCC1
Ki [1]: 0.3 µM

— ChEMBL document CHEMBL1641579, “Synthesis and biological evaluation of 7-substituted-1-(3-bromophenylamino)isoquinoline-4-carbonitriles as inhibitors of myosin light chain kinase and epidermal growth factor receptor” (Bioorg Med Chem, 2011)
